Experimental data reported in ChEMBL document CHEMBL1629499, “Synthesis, crystal structure and biological evaluation of novel 2-(5-(hydroxymethyl)-3-phenyl-1H-pyrazol-1-yl)-1-phenylethanol derivatives” (Eur J Med Chem, 2010).
The source made the active and inactive calls. The rule behind the calls is not given here.

Experiments:
Type in all cases: functional, cell-based
A549 [1] = test: Anticancer activity against human A549 cells assessed as cell viability at 60 uM after 48 hrs by phase contrast microscopy
How it was run: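 A549 lung cancer cells grown in RPMI 1640 with 10% bovine calf serum and 80 U/ml gentamicin at 37 °C, 5% CO2, seeded at 6250/cm². After 48 h exposure, cells inspected by phase contrast microscopy for morphology and cell number.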

A549 [2] = test: Anticancer activity against human A549 cells assessed as upregulation of LC3-2 expression at 60 uM after 48 hrs by Western blot analysis
How it was run: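 After 48 h treatment, A549 cells washed in ice-cold PBS and lysed in 0.5% SDS buffer (25 mM Tris-HCl pH 7.5, EDTA, NaCl, PMSF, protease inhibitors). Protein measured by Bradford. Equal protein run on 15% SDS-PAGE, transferred to PVDF, probed overnight at 4 °C with primary antibody, β-actin as loading control. HRP secondary, chemiluminescent detection on film, bands quantified by densitometry.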

A549 [3] = test: Induction of apoptosis in human A549 cells assessed as morphological changes at 60 uM after 48 hrs by Hoechst 33258 staining-based fluorescence microscopy
How it was run: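 A549 cells exposed 48 h, stained with Hoechst 33258 and examined by fluorescence microscopy for chromatin condensation and nuclear DNA fragmentation.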

A549 [4] = test: Cell cycle arrest in human A549 cells assessed as accumulation in G1 phase at 60 uM after 48 hrs using propidium iodide staining by flow cytometry (reference value: 22%)
A549 [5] = test: Induction of necrosis in human A549 cells assessed as LDH release at 60 uM after 48 hrs
How it was run: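 LDH activity measured in culture medium of A549 cells after 48 h exposure and compared with control cells.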

In the case of COc1ccc(-c2cc(CO)n(CC(O)c3ccccc3)n2)cc1 (stereo unspecified), the Activity (A549 [1]) is reported as “inactive”.

With COc1ccc(C(O)Cn2nc(-c3ccccc3)cc2CO)cc1 (stereo unspecified) the Activity (A549 [1]) was “inactive”.

In the case of COc1ccc(C(O)Cn2nc(-c3ccc(Cl)cc3)cc2CO)cc1 (stereo unspecified), the Activity (A549 [1]) is reported as “inactive”.

For COc1ccc(-c2cc(CO)n(CC(O)c3ccc(OC)cc3)n2)cc1 (stereo unspecified), the Activity (A549 [1]) was “inactive”.

COc1ccc(-c2cc(CO)n(CC(O)c3ccc(Cl)cc3)n2)cc1 (stereo unspecified) was tested, and the Activity (A549 [2]) was “Active”, the Activity (A549 [3]) was “inactive” and the Activity (A549 [4]) was “inactive”. The Activity (A549 [5]) was “inactive”.

For OCc1cc(-c2ccccc2)nn1CC(O)c1ccccc1 (stereo unspecified), the Activity (A549 [1]) was “inactive”.

For OCc1cc(-c2ccc(Cl)cc2)nn1CC(O)c1ccc(Cl)cc1 (stereo unspecified), the Activity (A549 [2]) was “Active”, the Activity (A549 [3]) was “inactive” and the Activity (A549 [5]) was “inactive”.

For OCc1cc(-c2ccccc2)nn1CC(O)c1ccc(Cl)cc1 (stereo unspecified), the Activity (A549 [2]) was “Active”, the Activity (A549 [3]) was “inactive” and the Activity (A549 [5]) was “inactive”.

For OCc1cc(-c2ccc(Cl)cc2)nn1CC(O)c1ccccc1 (stereo unspecified), the Activity (A549 [1]) was “inactive”.
